Compounds with a hit are over-represented: about 9.2% of the library has one in this group of screens.
L major viab = Leishmania major promastigote growth inhibition. Leishmania major promastigotes, resazurin fluorescence viability. inhibition, % at 10 µM. 200,000 compounds, 9% hits; in the data active = inhibition above about 50%;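 also: promastigotes grown with compound for 44 hours at 28 °C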
Autophagy HCS = autophagy modulation, high-content screen | MEF GFP-LC3 puncta imaging; test concentration mostly 10 µM | calls only at 10 µM (by protocol) | 190,000 compounds, 0.98% hits | AID 463193;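 active = percentage of spot-positive cells more than 3 SD above its plate mean, without a fluorescence outlier flag or 80% toxicity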;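 also: spot-positive cell cutoff set from DMSO-treated cells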
HCT116 bCat-KO = beta-catenin-lacking colon tumor cell growth suppression; AID 818; 140,000 compounds, 1.5% hits; viability, % at 10 µM; HCT116 beta-catenin knockout viability, CellTiter-Glo, 60 h; hits give low values;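 active = viability at or under a set limit, the compound median less 4 SD, cut at about 6% in these data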;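 also: 0% = Hyamine 1622 control at 20 µM and 100% = untreated cell control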
PTEN del growth = PTEN-deleted cell growth suppression | AID 827 | viability, % at 10 µM | HCT116 PTEN-null viability, CellTiter-Glo, 60 h; hits give low values | 140,000 compounds, 1.2% hits;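 active = viability at or below a set limit, 4 SD under the median of all tested compounds, cut at about 3.7% in these data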;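 also: PTEN knockout HCT116 line with beta catenin targeted HCT116 as companion control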
Dynein cargo inh = blocks dynein driven cargo transport along microtubules; 220,000 compounds, 0.47% hits; 3617.4 mouse cells, GR-EGFP nuclear translocation imaging; test concentration mostly 20 µM; stimulated with dexamethasone, 1 µM; hits give low values; z-score, hits read low;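 active = plate z-score of nuclear minus cytoplasmic receptor signal below a set negative limit, without overly bright fluorescence or cell loss, cut at about -3.5 in these data, passing the limit was not always enough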;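 also: z-score of nuclear minus cytoplasmic ring GR-EGFP intensity difference per well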
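Medium: Induction medium lacking tetracycline, stripped serum | Probe or stimulus: 1.0 µM final dexamethasone stimulus | Schedule: 48 h induction, then 1 h compound, then 30 min agonist, 37 °C | Signal: Automated 10x imaging of fixed Hoechst-stained cells | Evaluation: Per-cell GR-EGFP intensity, nucleus versus surrounding cytoplasmic ring, well-averaged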
Numbers without * were called inactive; i = inactive; . = not tested or not shown; + = active, no number.

SMILES | L major viab | Autophagy HCS | HCT116 bCat-KO | PTEN del growth | Dynein cargo inh
CCOc1ccc(-c2[nH]nc3c2C(c2ccc4c(c2)OCO4)C(C#N)=C(N)O3)cc1OC (centres undefined) | 51* | i | 104 | 90 | -0.77
Cc1ccc2c(c1)nnn2C1CCN(CC(=O)NNC(=O)c2ccco2)CC1 | -6 | i | . | . | -0.54
COc1ccccc1-c1cc(C(=O)N/N=C/c2ccc(C)s2)c2ccccc2n1 | 83* | i | 68 | 77 | 0.87
Cc1ccccc1Nc1nc(-c2cccnc2)nc2ccccc12 | 78* | i | . | . | 0.27
COc1cccc(-c2nc(Oc3cccc(C)c3C)c3ccccc3n2)c1O | -3 | i | 51 | 57 | 0.35
OCC1(Cc2ccccc2)CCN(Cc2cnn(-c3ccccc3F)c2)CC1 | 88* | i | . | . | -1.2
Brc1cccc(OCCN2CCCCC2)c1 | 96* | i | 84 | 89 | 1.3
COc1ccc(C)c2sc(NNC(=O)COc3ccccc3)nc12 | 12 | i | . | . | -0.26
CCn1c(C(=O)N2CCC(C(=O)NCc3ccc4c(c3)OCO4)CC2)cc2sccc21 | -4 | i | 83 | 79 | -0.81
Nc1ncnc2oc(-c3ccco3)c(-c3ccco3)c12 | 52* | i | 82 | 84 | -1.1
COc1ccc(C(NC(=O)C(C)C)c2c(O)ccc3ccccc23)cc1 (centres undefined) | 96* | i | . | . | -1.1
CCN(CC)CCn1c(NCc2ccco2)nc2ccccc21 | 1 | i | 74 | 87 | -0.49
O=C(NCc1ccccn1)C(C(=O)c1cccc([N+](=O)[O-])c1)n1cc(Cl)ccc1=O (centres undefined) | 15 | i | . | . | 1.8
O=C(CSCCO)Nc1cccc([N+](=O)[O-])c1 | 65* | i | 88 | 105 | -0.0082
COc1ccc(CCNC(=O)CCn2c(SCC(=O)N3CCCC3)nc3ccccc3c2=O)cc1OC | . | . | . | . | -0.14
CCOc1ccc(Oc2cc(NC(=O)c3ccco3)cc([N+](=O)[O-])c2)cc1 | -1 | i | 55 | 69 | 0.55
Cc1cc(C)n(-c2nc(SCCN(C)C)c3c4c(sc3n2)COC(C)(C)C4)n1 | 101* | i | 1.9* | 3.3* | 1.2
Cc1ccc(OCC(=O)N2CCC(N3CCCCCC3)CC2)cc1 | 87* | i | 88 | 100 | -0.4
O=C(N/N=C/c1ccc(Br)o1)c1cc([N+](=O)[O-])cc([N+](=O)[O-])c1 | 94* | i | . | . | -0.3
CCC(C)n1c(SCC(=O)NC(=O)c2cccn2C)nc2ccccc2c1=O (centres undefined) | 16 | i | . | . | 0.32
COc1ccccc1/C=C/C(=O)NCC(=O)N/N=C(\CCC(=O)O)c1ccccc1 | 99* | i | . | . | -0.48
CC(=O)Nc1cc2cc(NS(=O)(=O)c3ccc(C)cc3)ccc2oc1=O | . | . | . | . | 0.21
CC1CCCC(NC(=O)NC(=O)CCl)C1C (centres undefined) | 99* | i | 42 | 39 | -3.3
CC(C)(C)n1cn[nH]c1=S | . | . | . | . | 0.57
S=c1[nH]nc(COc2ccc(Cl)cc2)n1Cc1ccco1 | 2 | i | . | . | 0.86
SMILES | L major viab | Autophagy HCS | HCT116 bCat-KO | PTEN del growth | Dynein cargo inh
CCOC(=O)C1(CCCc2ccccc2)CCN(C(=O)CCc2cnn(C)c2)CC1 | -4 | i | . | . | 0.48
CC1=C(C(=O)OCC2CCCO2)C(c2ccc(C)cc2)C2=C(CC(C)(C)CC2=O)N1 (centres undefined) | 15 | i | . | . | 1.5
CC(=O)c1nc(N2C(=O)CC(Cc3cc(C)cc(C)c3)C2=O)sc1C (centres undefined) | 54* | + | 100 | 110 | 0.15
CCOc1ccc(NC(=O)CC2C(=O)N(C)C(=S)N2CCCc2ccccc2)cc1 (centres undefined) | 78* | i | 79 | 72 | 1.7
O=C(CO/N=C/c1ccc(OC(F)F)cc1)NC1CCCCCC1 | 6 | + | . | . | -0.3
O=C(/C=C/c1ccccc1[N+](=O)[O-])NCCN1C(=O)S/C(=C\c2ccc(F)cc2)C1=O | -5 | i | . | . | 0.75
Cc1nc2nc(-c3cccnc3)[nH]n2c(=O)c1Cc1ccccc1 | 5 | i | 110 | 104 | -1
Cc1cc(C)nc(NC(=NCCc2c[nH]c3ccccc23)NC(=O)Nc2ccc(Cl)cc2)n1 | 73* | i | 49 | 46 | -0.18
COc1ccc(Cl)cc1C(Nc1cccnc1)c1ccc2cccnc2c1O (centres undefined) | 62* | i | . | . | -0.35
COC(=O)c1c(-c2ccccc2)c[nH]c1C | . | . | . | . | -0.29
CN(Cc1ccccc1)C(=O)c1nn2cccnc2c1Cl | -6 | i | . | . | -1.4
CCC(OC(=O)c1cccs1)C(=O)NCc1ccc(C)cc1 (centres undefined) | -4 | + | . | . | 0.6
CC1(C)Oc2ccc(/C=C/C(=O)N3CCOCC3)c(O)c2C(N2CCOCC2)C1O (centres undefined) | -7 | i | 100 | 93 | -0.88
COC(=O)CCCC(=O)N1CCCC(C(=O)c2ccc(OC)cc2C)C1 (centres undefined) | -5 | i | . | . | -0.75
O=C(Nc1nc(-c2ccccc2)c(-c2ccccc2)s1)c1ccc(S(=O)(=O)N2CCCC2)cc1 | 98* | i | 81 | 64 | -0.16
O=C(O)CCCCCN1C(=O)C(O)=C(C(=O)/C=C/c2ccccc2)C1c1ccccc1[N+](=O)[O-] (centres undefined) | -8 | i | . | . | -1.1
C=CCNc1nc2c(c(=O)[nH]c(=O)n2C)n1Cc1cccc(C)c1 | 3 | i | 93 | 99 | 1.3
Cc1ccc(C(OCC(C)(C)C[N+](C)(C)C)c2ccccc2)cc1 (centres undefined) | 100* | i | . | . | 1.6
c1ccc2c(c1)ncn2-c1ccc(-c2ccnc(-c3ccncc3)n2)cc1 | -1 | i | 80 | 88 | -0.46
COc1cc2ncnc(NCc3ccc(Cl)cc3)c2cc1OC | 62* | i | . | . | -0.61
O=C(CSc1nc2ccccc2c(=O)n1CCCN1CCOCC1)Nc1ccc2c(c1)OCO2 | 20 | i | . | . | -0.31
NS(=O)(=O)c1ccc(Nc2ccc([N+](=O)[O-])c3nonc23)cc1 | . | . | . | . | -0.58
Cc1cccc(OCC(=O)Nc2ccc3c(c2)OCO3)c1C | 73* | i | 94 | 92 | 2.5
COc1ccc(C(C)(C)C)cc1NC(=O)Nc1ccc2c(c1)OCO2 | 100* | i | 47 | 45 | -0.29
Nc1cnn(Cc2ccccc2F)c1 | 100* | i | . | . | 1.9
O=C(Cc1ccc(Br)c2ccccc12)N/N=C/c1ccccn1 | 36 | i | . | . | -0.16
Cc1cc(NC(=O)c2cc([N+](=O)[O-])cc([N+](=O)[O-])c2)n(-c2ccccc2)n1 | 89* | i | 85 | 71 | -0.036
N#Cc1c(N(CCO)CCO)nc(N)c2c(N)nc3c(c12)CC(=O)N3CC1CCCO1 (centres undefined) | . | . | . | . | 0.68
COc1cc(Cl)c(C)cc1NC(=O)c1ccc(S(C)(=O)=O)cc1 | 6 | i | . | . | 0.84

Compound activity from PubChem BioAssay.
